According to ChEMBL document CHEMBL3734675, “Synthesis, antimycobacterial and antibacterial activity of fluoroquinolone derivatives containing an 3-alkoxyimino-4-(cyclopropylanimo)methylpyrrolidine moiety” (2015):
≈ marks a conversion by molar mass, not a printed value.

What was measured:
Assay type in all cases: functional
Escherichia coli [1] = assay: Antibacterial activity against extended-spectrum beta-lactamase producing Escherichia coli 14-2 after 18 to 24 hrs by two-fold serial dilution method
How it was run: (§1)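 Twofold serial dilution in agar media against Gram-positive and Gram-negative strains. Plates incubated at 35 °C for 18–24 h. MIC read as the lowest compound concentration giving complete inhibition of bacterial growth.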

[2] = test system: Staphylococcus epidermidis; assay: Antibacterial activity against methicillin-resistant Staphylococcus epidermidis 14-21 after 18 to 24 hrs by two-fold serial dilution method
How it was run: (§2)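 Agar media, standard twofold serial dilution. MIC is the lowest concentration giving complete inhibition of bacterial growth after incubation at 35 °C for 18–24 h. Ciprofloxacin and levofloxacin were run as comparators.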

Enterococcus faecalis [3] = assay: Potency index, ratio of ciprofloxacin MIC to compound MIC for Enterococcus faecalis 14-2
Klebsiella pneumoniae [4] = assay: Antibacterial activity against extended-spectrum beta-lactamase producing Klebsiella pneumoniae 14-17 after 18 to 24 hrs by two-fold serial dilution method; how it was run: as §1
Enterococcus faecium [5] = assay: Potency index, ratio of levofloxacin MIC to compound MIC for Enterococcus faecium 14-5
Enterococcus faecium [6] = assay: Potency index, ratio of levofloxacin MIC to compound MIC for Enterococcus faecium 14-6
[7] = test system: Staphylococcus epidermidis; assay: Potency index, ratio of levofloxacin MIC to compound MIC for methicillin-resistant Staphylococcus epidermidis 14-21
Staphylococcus aureus [8] = assay: Antibacterial activity against Staphylococcus aureus CMCC 26003 after 18 to 24 hrs by two-fold serial dilution method; how it was run: as §1
Enterococcus faecalis [9] = assay: Potency index, ratio of levofloxacin MIC to compound MIC for Enterococcus faecalis 14-1
Pseudomonas aeruginosa [10] = assay: Antibacterial activity against Pseudomonas aeruginosa 14-14 after 18 to 24 hrs by two-fold serial dilution method; how it was run: as §1
Staphylococcus aureus [11] = assay: Potency index, ratio of ciprofloxacin MIC to compound MIC for methicillin-resistant Staphylococcus aureus 14-5
Escherichia coli [12] = assay: Antibacterial activity against Escherichia coli 14-2 after 18 to 24 hrs by two-fold serial dilution method; how it was run: as §1
Enterococcus faecalis [13] = assay: Potency index, ratio of levofloxacin MIC to compound MIC for Enterococcus faecalis 14-2
Enterococcus faecalis [14] = assay: Antibacterial activity against Enterococcus faecalis 14-1 after 18 to 24 hrs by two-fold serial dilution method; how it was run: as §1
Staphylococcus aureus [15] = assay: Antibacterial activity against methicillin-resistant Staphylococcus aureus 14-5 after 18 to 24 hrs by two-fold serial dilution method; how it was run: as §2
Pseudomonas aeruginosa [16] = assay: Antibacterial activity against Pseudomonas aeruginosa 14-16 after 18 to 24 hrs by two-fold serial dilution method; how it was run: as §1
Enterococcus faecium [17] = assay: Antibacterial activity against Enterococcus faecium 14-5 after 18 to 24 hrs by two-fold serial dilution method; how it was run: as §1
[18] = test system: Staphylococcus epidermidis; assay: Antibacterial activity against methicillin-sensitive Staphylococcus epidermidis 14-2 after 18 to 24 hrs by two-fold serial dilution method; how it was run: as §1
Staphylococcus aureus [19] = assay: Potency index, ratio of levofloxacin MIC to compound MIC for methicillin-resistant Staphylococcus aureus 14-4
Staphylococcus aureus [20] = assay: Antibacterial activity against methicillin-sensitive Staphylococcus aureus 14-1 after 18 to 24 hrs by two-fold serial dilution method; how it was run: as §1
[21] = test system: Staphylococcus epidermidis; assay: Antibacterial activity against methicillin-resistant Staphylococcus epidermidis 14-22 after 18 to 24 hrs by two-fold serial dilution method; how it was run: as §2
[22] = test system: Staphylococcus epidermidis; assay: Potency index, ratio of levofloxacin MIC to compound MIC for methicillin-resistant Staphylococcus epidermidis 14-39
Enterococcus faecium [23] = assay: Potency index, ratio of ciprofloxacin MIC to compound MIC for Enterococcus faecium 14-2
Staphylococcus aureus [24] = assay: Antibacterial activity against methicillin-resistant Staphylococcus aureus 14-4 after 18 to 24 hrs by two-fold serial dilution method; how it was run: as §2
Pseudomonas aeruginosa [25] = assay: Antibacterial activity against Pseudomonas aeruginosa 14-9 after 18 to 24 hrs by two-fold serial dilution method; how it was run: as §1
Klebsiella pneumoniae [26] = assay: Antibacterial activity against Klebsiella pneumoniae 14-3 after 18 to 24 hrs by two-fold serial dilution method; how it was run: as §1
[27] = test system: Staphylococcus epidermidis; assay: Antibacterial activity against methicillin-resistant Staphylococcus epidermidis 14-37 after 18 to 24 hrs by two-fold serial dilution method; how it was run: as §2
[28] = test system: Staphylococcus epidermidis; assay: Potency index, ratio of ciprofloxacin MIC to compound MIC for methicillin-resistant Staphylococcus epidermidis 14-39
Escherichia coli [29] = assay: Antibacterial activity against Escherichia coli 14-1 after 18 to 24 hrs by two-fold serial dilution method; how it was run: as §1
[30] = test system: Staphylococcus epidermidis; assay: Potency index, ratio of ciprofloxacin MIC to compound MIC for methicillin-resistant Staphylococcus epidermidis 14-37
Staphylococcus aureus [31] = assay: Potency index, ratio of ciprofloxacin MIC to compound MIC for methicillin-resistant Staphylococcus aureus 14-4
Enterococcus faecium [32] = assay: Antibacterial activity against Enterococcus faecium 14-2 after 18 to 24 hrs by two-fold serial dilution method; how it was run: as §1
Escherichia coli [33] = assay: Antibacterial activity against extended-spectrum beta-lactamase producing Escherichia coli 14-1 after 18 to 24 hrs by two-fold serial dilution method; how it was run: as §1
Enterococcus faecium [34] = assay: Potency index, ratio of levofloxacin MIC to compound MIC for Enterococcus faecium 14-2
Klebsiella pneumoniae [35] = assay: Antibacterial activity against extended-spectrum beta-lactamase producing Klebsiella pneumoniae 14-19 after 18 to 24 hrs by two-fold serial dilution method; how it was run: as §1
Pseudomonas aeruginosa [36] = assay: Antibacterial activity against Pseudomonas aeruginosa 14-15 after 18 to 24 hrs by two-fold serial dilution method; how it was run: as §1
Staphylococcus aureus [37] = assay: Potency index, ratio of levofloxacin MIC to compound MIC for methicillin-resistant Staphylococcus aureus 14-5
Klebsiella pneumoniae [38] = assay: Antibacterial activity against Klebsiella pneumoniae 14-2 after 18 to 24 hrs by two-fold serial dilution method; how it was run: as §1
[39] = test system: Staphylococcus epidermidis; assay: Potency index, ratio of levofloxacin MIC to compound MIC for methicillin-resistant Staphylococcus epidermidis 14-22
[40] = test system: Staphylococcus epidermidis; assay: Antibacterial activity against methicillin-resistant Staphylococcus epidermidis 14-39 after 18 to 24 hrs by two-fold serial dilution method; how it was run: as §2
[41] = test system: Staphylococcus epidermidis; assay: Potency index, ratio of levofloxacin MIC to compound MIC for methicillin-resistant Staphylococcus epidermidis 14-37
[42] = test system: Staphylococcus epidermidis; assay: Potency index, ratio of ciprofloxacin MIC to compound MIC for methicillin-resistant Staphylococcus epidermidis 14-21
[43] = test system: Staphylococcus epidermidis; assay: Potency index, ratio of ciprofloxacin MIC to compound MIC for methicillin-resistant Staphylococcus epidermidis 14-22
Enterococcus faecium [44] = assay: Potency index, ratio of ciprofloxacin MIC to compound MIC for Enterococcus faecium 14-6
Pseudomonas aeruginosa [45] = assay: Antibacterial activity against Pseudomonas aeruginosa ATCC 27853 after 18 to 24 hrs by two-fold serial dilution method; how it was run: as §1
Klebsiella pneumoniae [46] = assay: Antibacterial activity against Klebsiella pneumoniae 14-1 after 18 to 24 hrs by two-fold serial dilution method; how it was run: as §1
Escherichia coli [47] = assay: Antibacterial activity against Escherichia coli ATCC 25922 after 18 to 24 hrs by two-fold serial dilution method; how it was run: as §1
Staphylococcus aureus [48] = assay: Antibacterial activity against methicillin-sensitive Staphylococcus aureus 14-4 after 18 to 24 hrs by two-fold serial dilution method; how it was run: as §1
Klebsiella pneumoniae [49] = assay: Antibacterial activity against Klebsiella pneumoniae 14-4 after 18 to 24 hrs by two-fold serial dilution method; how it was run: as §1
Klebsiella pneumoniae [50] = assay: Antibacterial activity against extended-spectrum beta-lactamase producing Klebsiella pneumoniae 14-18 after 18 to 24 hrs by two-fold serial dilution method; how it was run: as §1
Enterococcus faecium [51] = assay: Potency index, ratio of ciprofloxacin MIC to compound MIC for Enterococcus faecium 14-5
Streptococcus pneumoniae = assay: Antibacterial activity against methicillin-resistant Streptococcus pneumoniae ATCC 19615 after 18 to 24 hrs by two-fold serial dilution method; how it was run: as §2
Enterococcus faecalis [52] = assay: Potency index, ratio of ciprofloxacin MIC to compound MIC for Enterococcus faecalis 14-1
Staphylococcus aureus [53] = assay: Antibacterial activity against methicillin-sensitive Staphylococcus aureus 14-3 after 18 to 24 hrs by two-fold serial dilution method; how it was run: as §1
Enterococcus faecalis [54] = assay: Antibacterial activity against Enterococcus faecalis 14-2 after 18 to 24 hrs by two-fold serial dilution method; how it was run: as §1
Enterococcus faecium [55] = assay: Antibacterial activity against Enterococcus faecium 14-6 after 18 to 24 hrs by two-fold serial dilution method; how it was run: as §1

O=C(O)c1cn2c3c(c(N4C/C(=N/OCc5ccccc5)C(CNC5CC5)C4)c(F)cc3c1=O)OC[C@@H]2CF (stereo partly specified)
MIC (Escherichia coli [1]): > 64 µg/mL
MIC [2]: 2 µg/mL (≈ 3.71 µM)
Ratio (Enterococcus faecalis [3]): 2
MIC (Klebsiella pneumoniae [4]): 64 µg/mL (≈ 119 µM)
Ratio (Enterococcus faecium [5]): 2
Ratio (Enterococcus faecium [6]): 2
Ratio [7]: 2
MIC (Staphylococcus aureus [8]): < 0.008 µg/mL
Ratio (Enterococcus faecalis [9]): 2
MIC (Pseudomonas aeruginosa [10]): 64 µg/mL (≈ 119 µM)
Ratio (Staphylococcus aureus [11]): 2
MIC (Escherichia coli [12]): > 64 µg/mL
Ratio (Enterococcus faecalis [13]): 2
MIC (Enterococcus faecalis [14]): 1 µg/mL (≈ 1.86 µM)
MIC (Staphylococcus aureus [15]): 4 µg/mL (≈ 7.43 µM)
MIC (Pseudomonas aeruginosa [16]): 32 µg/mL (≈ 59.4 µM)
MIC (Enterococcus faecium [17]): 8 µg/mL (≈ 14.9 µM)
MIC [18]: 8 µg/mL (≈ 14.9 µM)
Ratio (Staphylococcus aureus [19]): 2
MIC (Staphylococcus aureus [20]): 1 µg/mL (≈ 1.86 µM)
MIC [21]: 2 µg/mL (≈ 3.71 µM)
Ratio [22]: 2
Ratio (Enterococcus faecium [23]): 2
MIC (Staphylococcus aureus [24]): 2 µg/mL (≈ 3.71 µM)
MIC (Pseudomonas aeruginosa [25]): 32 µg/mL (≈ 59.4 µM)
MIC (Klebsiella pneumoniae [26]): 64 µg/mL (≈ 119 µM)
MIC [27]: 2 µg/mL (≈ 3.71 µM)
Ratio [28]: 2
MIC (Escherichia coli [29]): > 64 µg/mL
Ratio [30]: 2
Ratio (Staphylococcus aureus [31]): 2
MIC (Enterococcus faecium [32]): 1 µg/mL (≈ 1.86 µM)
MIC (Escherichia coli [33]): 4 µg/mL (≈ 7.43 µM)
Ratio (Enterococcus faecium [34]): 2
MIC (Klebsiella pneumoniae [35]): 32 µg/mL (≈ 59.4 µM)
MIC (Pseudomonas aeruginosa [36]): 64 µg/mL (≈ 119 µM)
Ratio (Staphylococcus aureus [37]): 2
MIC (Klebsiella pneumoniae [38]): 32 µg/mL (≈ 59.4 µM)
Ratio [39]: 2
MIC [40]: 2 µg/mL (≈ 3.71 µM)
Ratio [41]: 2
Ratio [42]: 2
Ratio [43]: 2
Ratio (Enterococcus faecium [44]): 2
MIC (Pseudomonas aeruginosa [45]): 32 µg/mL (≈ 59.4 µM)
MIC (Klebsiella pneumoniae [46]): 64 µg/mL (≈ 119 µM)
MIC (Escherichia coli [47]): 1 µg/mL (≈ 1.86 µM)
MIC (Staphylococcus aureus [48]): 0.03 µg/mL (≈ 0.0557 µM)
MIC (Klebsiella pneumoniae [49]): > 64 µg/mL
MIC (Klebsiella pneumoniae [50]): 32 µg/mL (≈ 59.4 µM)
Ratio (Enterococcus faecium [51]): 2
MIC (Streptococcus pneumoniae): 0.125 µg/mL (≈ 0.232 µM)
Ratio (Enterococcus faecalis [52]): 2
MIC (Staphylococcus aureus [53]): 0.015 µg/mL (≈ 0.0279 µM)
MIC (Enterococcus faecalis [54]): 0.25 µg/mL (≈ 0.464 µM)
MIC (Enterococcus faecium [55]): 8 µg/mL (≈ 14.9 µM)
